Shown are actives, neighbours in structure and some others; about 1.8% of the full set was active somewhere.
MIN6 prolif: induces beta-cell replication in MIN6 cells. MIN6 cells proliferation, ATPlite luminescence, 48 h; cells starved in 0.2% serum; 100% = growth in 10% serum. proliferation, % at 10 µM. hit rate 0.29% among 330,000;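 active means compounds whose signal lies at least 3.5 SD above the mean of all wells on their plate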;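 further: 0% = DMSO-treated cells in low-serum medium and 100% = 10% serum control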
PPC-1+TRAIL kill: kills PPC-1 cancer cells in the presence of TRAIL | cell killing (% activity), % at 4 µM or 5 µM | hit rate 0.41% among 220,000 | PPC-1 cells + TRAIL, ATPLite viability luminescence;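 active means cell killing above 50% in the first pass at 4 µM, then a duplicate retest at 5 µM averaging 50% or more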;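 further: plate controls were cells with TRAIL plus DMSO for no effect and medium-only wells lacking cells for full effect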
FLuc inhib CS: inhibits firefly luciferase, flagging false hits in luciferase inhibition screens | ATPLite firefly luciferase biochemical luminescence, 10 min | inhibition, % at 10 µM | AID 1006 | P08659 | hit rate 1.5% among 200,000;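 active means inhibition above about 50% when tested at 10 µM, limit read from the data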
Target sequence (P08659 whole entry, looked up): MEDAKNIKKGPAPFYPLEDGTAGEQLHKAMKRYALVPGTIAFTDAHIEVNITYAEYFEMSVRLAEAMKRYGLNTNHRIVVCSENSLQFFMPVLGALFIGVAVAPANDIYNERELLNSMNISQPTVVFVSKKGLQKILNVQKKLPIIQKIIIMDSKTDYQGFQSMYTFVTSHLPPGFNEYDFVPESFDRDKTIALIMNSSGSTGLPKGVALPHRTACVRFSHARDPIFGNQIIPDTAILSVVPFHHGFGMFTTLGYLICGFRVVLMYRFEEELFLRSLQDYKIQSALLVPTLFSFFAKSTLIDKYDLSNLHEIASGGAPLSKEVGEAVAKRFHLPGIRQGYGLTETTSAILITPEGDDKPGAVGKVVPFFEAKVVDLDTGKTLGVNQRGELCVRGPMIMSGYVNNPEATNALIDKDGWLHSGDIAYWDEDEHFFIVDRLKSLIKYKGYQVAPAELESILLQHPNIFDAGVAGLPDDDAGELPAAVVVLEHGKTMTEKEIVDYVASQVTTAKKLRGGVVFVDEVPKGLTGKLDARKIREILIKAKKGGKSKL
FLuc act counter: firefly luciferase counter-screen for stimulation assays; 200,000 tested, under 10 active; ATPlite luciferase biochemical, luminescence, 10 min; 0 = ATP-free wells, 1 = DMSO control; activation factor at 10 µM; AID 1027; P08659;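 active means luciferase activation factor, scaled between plate controls, of at least 2 with compound at 10 µM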
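System: cell-free luciferase reagent; medium: PBS as buffer for the ATP substrate; doses: test compounds dosed from 2 mM stocks in 100% DMSO; incubation: 10 min, room temperature; measured by: luminescence from luciferase reaction; read-out: luciferase activation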
hiPSC survival: hiPSC single-cell survival enhancement | ATPlite luminescence; 100% = ROCK inhibitor wells, 0% = DMSO | hit rate 0.044% among 360,000 | AID 602274 | survival enhancement, % at 20 µM; in the data active means survival enhancement above about 18%;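 further: cells exposed to compounds for 16 hours before the ATP read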
C8 TRAIL sens: sensitizes caspase-8 expressing cells to TRAIL; NB7+C8 cells + TRAIL, ATPlite viability luminescence; inhibition (viability loss, TRAIL sensitization), % at 10 µM; hit rate 1% among 360,000;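 active means compounds causing at least 50% loss of cell viability in the single-dose screen, relative to plate controls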
The depositor's hits bear a star; . = no result given.

SMILES	MIN6 prolif	PPC-1+TRAIL kill	FLuc inhib CS	FLuc act counter	hiPSC survival	C8 TRAIL sens
O=C(/C=C/c1ccccc1)c1ccc2c(c1)OCCCCO2	-6.7	7.1	87.9*	0.1	-6.7	15.4
Cc1cc(NCCCCCCCNc2cc(C)nc3cc([N+](=O)[O-])ccc23)c2ccc([N+](=O)[O-])cc2n1	.	.	.	.	-3.4	57.6*
COc1ccc(OCC(=O)N/N=C/c2ccncc2)cc1	1.4	-10.8	11.6	0.9	-0.2	1.6
Cc1ccc(C(=O)Nc2nnc(SCC(=O)N3CCCc4ccccc43)s2)cc1	0.0	95.1*	97.7*	0	-3.1	97.3*
CC1CCN(C(=O)c2[nH]cnc2C(=O)N2CCN(c3ccccc3)CC2)CC1	0.7	.	.	.	-0.1	-9.9
Cn1c(=O)c2c(nc(NCc3cccnc3)n2Cc2cccc(C(F)(F)F)c2)n(C)c1=O	-1.6	12.7	-7.0	1.1	-3.6	26.3
Cc1cscc1-c1ccc(C(=O)Nc2c(C)cccc2C)o1	.	.	.	.	-0.6	3.3
CC(=O)c1ccc(NC(=S)N2CCCC(CO)C2)cc1 (centres undefined)	-3.1	34.1	52.2*	0.5	-1.6	19.4
COc1ccccc1C(=O)Nc1ccc(N2CCCCC2)cc1	-3.0	36.2	71.3*	0.3	-1.4	57.5*
CC(C)c1nnc(NC(=O)c2nc(S(=O)(=O)Cc3ccc(F)cc3)ncc2Cl)s1	-4.7	.	.	.	0.1	94.4*
COc1ccc(/C(N)=N/OC(=O)c2cccs2)cc1OC	-2.4	.	24.1	0.8	-0.3	6.0
CC1(C)CC(=O)C=C(c2ccc(-c3cccc(C(N)=O)c3)cc2)C1=O	.	.	.	.	-1.3	-1.4
CC1(C)Cc2[nH]c3ccccc3c2C(C)(C)N1	0.9	.	.	.	-0.3	2.8
Cc1cc(C(=O)COC(=O)c2ccccc2O)c(C)n1Cc1cccs1	-5.8	-1.6	89.6*	0.1	-3.9	89.9*
NS(=O)(=O)c1cc(C(=O)OCC(=O)c2ccc3c(c2)OCCO3)ccc1Cl	-0.4	6.9	91.8*	0.1	-4.3	22.0
Nc1nnc(-c2cccnc2)s1	-1.7	-1.6	0.8	1	-0.3	5.5
CCCN1CCN(S(=O)(=O)c2ccc3c(c2)NC(=O)C(C)C(=O)N3)CC1 (centres undefined)	0.9	.	.	.	-1.3	5.0
COc1ccc(C(=O)Nc2sc3c(c2C(=O)O)CC(C)(C)OC3)cc1	2.0	23.9	11.2	0.9	2.3	21.5
CC(=O)Nc1ccc(N=Cc2c(O)c3ccccc3oc2=O)cc1	-0.6	.	.	.	-0.3	-1.2
CCOc1ccccc1CNC(=O)C1CCN(c2nnc(C)c3c(C)n(-c4ccc(C)cc4)nc23)CC1	-7.1	.	.	.	0.0	70.6*
Nc1[nH]c(N=NC(=O)c2ccccc2)c2ccccc12	-3.2	27.3	60.8*	0.4	-1.1	-1.1
CCOC(=O)N1CCN(C(=O)C[C@@H]2C[C@@]3(C(=O)OCC)CCCC=C3N(Cc3ccc4c(c3)OCO4)C2=O)CC1	.	.	.	.	-0.4	11.1
Cn1c(=O)c(C(=O)NCCc2ccc(Cl)cc2)c(O)c2ccccc21	-0.5	.	.	.	0.8	4.6
COc1cc(/C=N/NC(=S)N/N=C/c2cc(OC)c(OC)c(OC)c2)cc(OC)c1OC	0.0	-0.9	68.3*	0.3	1.2	15.8
COc1ccccc1N(CC(=O)N/N=C(\C)c1ccc(F)cc1)S(=O)(=O)c1ccccc1	-1.9	.	.	.	2.6	45.1
SMILES	MIN6 prolif	PPC-1+TRAIL kill	FLuc inhib CS	FLuc act counter	hiPSC survival	C8 TRAIL sens
O=C1CC(=O)Nc2cc(S(=O)(=O)Nc3ccc(F)cc3Cl)ccc2N1	-2.9	.	.	.	0.1	7.4
O=C(Nc1ccccc1)c1ccc2c(c1)OCCO2	-6.2	46.4	64.9*	0.4	-4.3	33.5
COc1ccc(C(=O)NC2CCc3ccccc32)cc1OC1CCN(C(C)C)CC1 (centres undefined)	-1.1	.	.	.	-0.5	0.8
COC(=O)C1=C(C)N(Cc2ccccc2)C(=NCc2ccccc2)N[C@H]1c1cccc(C(F)(F)F)c1	-5.8	.	.	.	-4.2	77.9*
COc1cc(C(=O)N2CCN(S(=O)(=O)c3cccc(F)c3)CC2)ccc1OCC(=O)N1CCOCC1	-1.2	.	.	.	-0.6	0.6
Cc1ccc(NC(=O)C(=O)NCc2ccc(/C=N/NC(=O)c3c(C)nc4ccccn34)o2)cc1	0.0	23.7	72.6*	0.3	-1.7	36.7
CC(C)Cc1ccc(C(C)/C=C2/CCC(CN3CCCCC3)C2=O)cc1 (centres undefined)	.	.	.	.	-3.5	10.9
C=CCc1ccccc1OCC(=O)N/N=C/c1ccc(OC(C)=O)cc1OC(C)=O	0.0	22.8	-4.4	1	-0.9	50.2*
COC(=O)c1sc2nc3c(cc2c1N)CCCC3	-3.6	17.9	60.5*	0.4	-0.7	29.6
CC1=C(C(=O)N(C)C)CC(CC(=O)NC(c2ccccc2)c2ccccc2)C(=O)N1CCCN1CCCC1=O (centres undefined)	.	.	.	.	-1.5	-7.7
COc1ccc(Nc2nnc(SCC(=O)N3CC(=O)Nc4ccccc43)s2)cc1	-2.1	25.9	55.4*	0.4	-1.5	22.8
COC(=O)[C@@]12C[C@@H](CC(=O)NCc3ccc(C)o3)C(=O)N(Cc3ccco3)C1=CCC(C)(C)C2	.	.	.	.	.	-19.3
CC(=N/O)/C(C)=N\NC(=O)c1ccccn1	-1.9	29.2	51.2*	0.5	-0.1	42.9
O=[N+]([O-])c1ccc(N2CCN(S(=O)(=O)c3ccccc3[N+](=O)[O-])CC2)cc1N1CCc2ccccc2C1	6.0*	-4.1	-0.9	1	6.8	-7.7
O=C(OCn1ncc(Cl)c(Cl)c1=O)c1cccc(C(F)(F)F)c1	-5.7	32.6	-1.3	1	74.7*	93.9*
Cn1c(=O)n(CCc2ccccc2)c(=O)c2c1nc1n2CCCN1CCc1ccccc1	-3.2	7.9	-2.3	1	-1.8	44.7*
COc1ccc(CC2C(=O)NC(C)C(=O)N(C)C3Cc4ccc(cc4)Oc4cc(ccc4O)CC(C(=O)NC(C)C(=O)NC(C)C(=O)N2C)N(C)C3=O)cc1 (centres undefined)	.	.	.	.	-2.6	66.4*
CCc1nc(N)nc(N)c1-c1ccc(Cl)c(N=[N+]=[N-])c1	.	.	.	.	0.1	82.6*
Cc1ccc(-c2nc3cc(C)ccc3o2)cc1	-0.7	31.3	92.2*	0.1	-3.7	53.8*
COc1ccc(C(=O)Nn2c(SCC(=O)NC3CCCCC3)nc3ccccc3c2=O)cc1	-5.2	48.3	58.3*	0.4	-3.8	37.6
CC(NC(=O)c1c(F)cccc1Cl)c1ccc(-n2ccnc2)cc1 (centres undefined)	-1.0	.	.	.	0.1	3.6
COc1cc2c(cc1OC)C(c1cc(Br)ccc1F)N(C(=O)CCl)CC2 (centres undefined)	-5.8	.	.	.	20.6*	94.6*
CC1C(=O)Nc2ccccc2N1C(=O)c1ccc(O)cc1 (centres undefined)	0.1	.	.	.	0.1	-2.2
C#CCOCCOCCOCCNc1nc(N2CCN(C(=O)[C@H]([C@@H](C)CC)n3cc(CCC(=O)O)nn3)CC2)nc(N2CCN(C(=O)[C@H](CCCCN)n3cc(CC(C)O)nn3)CC2)n1 (some centres undefined)	.	.	.	.	1.0	-8.9

Screens as filed in PubChem BioAssay.
